# According to ChEMBL document CHEMBL5096186, “Design, Synthesis, and Biological Evaluation of Novel Pyrimido[4,5-b]indole Derivatives Against Gram-Negative Multidrug-Resistant Pathogens” (J Med Chem, 2021):
# Legend:
# [1] = Metabolic stability in human liver microsome assessed as elimination half life at 0.1 uM in presence of NADPH incubated upto 60 mins by LC-MS/MS analysis; format: ADME; settings: liver microsomes, read-out: beta t1/2
# In short: (§1)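 Compound at 0.1 μM final, in 0.01% DMSO with 0.005% BSA. Incubated with rat or human liver microsomes at 0.33 mg/mL in 0.1 M Tris-HCl, pH 7.4, with 5 mM MgCl₂ and 1 mM NADPH, at 37 °C. Samples at 0, 7, 17, 30 and 60 min quenched with cold methanol and analysed by LC-MS/MS. Half-life, Cl_int and MF% derived as previously described.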
# Pseudomonas aeruginosa [2] = assay: Antibacterial activity against wild type Pseudomonas aeruginosa ATCC 27853 assessed as reduction in bacterial growth incubated for 18 to 20 hrs by CLSI based microdilution method; format: functional; settings: time 18-20 hrs
# In short: (§2)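 CLSI broth microdilution. Compounds in DMSO (levofloxacin and meropenem in water), serial twofold dilutions in broth, 64 to 0.008 μg/mL. […] Results reported as MIC ranges across strains.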
# Klebsiella pneumoniae [3] = assay: Antibacterial activity agains wild type Klebsiella pneumoniae ATCC BAA-2470 assessed as reduction in bacterial growth incubated for 18 to 20 hrs by CLSI based microdilution method; format: functional; settings: time 18-20 hrs
# In short: (§3)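 Broth microdilution per CLSI. Compounds dissolved in DMSO (levofloxacin and meropenem in water) as 64 μg/mL stock, then serial twofold dilutions in broth giving 64 to 0.008 μg/mL. […] Clinical isolates tested as several strains per group; racemic GP-1 served as positive control; values given as MIC ranges.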
# Escherichia coli [4] = assay: Antibacterial activity against multidrug resistant wild type Escherichia coli NCTC 13353 assessed as reduction in bacterial growth incubated for 18 to 20 hrs by CLSI based microdilution method; format: functional; settings: time 18-20 hrs; in short: as §3
# [5] = molecular target: Voltage-gated inwardly rectifying potassium channel KCNH2 (Homo sapiens, UniProt Q12809); assay: Inhibition of hERG potassium channel assessed as […] at -80 mV holding potential incubated for 120 seconds by whole cell-automated voltage clamp analysis assay; format: toxicity
# Chain of Voltage-gated inwardly rectifying potassium channel KCNH2 (Q12809 whole entry): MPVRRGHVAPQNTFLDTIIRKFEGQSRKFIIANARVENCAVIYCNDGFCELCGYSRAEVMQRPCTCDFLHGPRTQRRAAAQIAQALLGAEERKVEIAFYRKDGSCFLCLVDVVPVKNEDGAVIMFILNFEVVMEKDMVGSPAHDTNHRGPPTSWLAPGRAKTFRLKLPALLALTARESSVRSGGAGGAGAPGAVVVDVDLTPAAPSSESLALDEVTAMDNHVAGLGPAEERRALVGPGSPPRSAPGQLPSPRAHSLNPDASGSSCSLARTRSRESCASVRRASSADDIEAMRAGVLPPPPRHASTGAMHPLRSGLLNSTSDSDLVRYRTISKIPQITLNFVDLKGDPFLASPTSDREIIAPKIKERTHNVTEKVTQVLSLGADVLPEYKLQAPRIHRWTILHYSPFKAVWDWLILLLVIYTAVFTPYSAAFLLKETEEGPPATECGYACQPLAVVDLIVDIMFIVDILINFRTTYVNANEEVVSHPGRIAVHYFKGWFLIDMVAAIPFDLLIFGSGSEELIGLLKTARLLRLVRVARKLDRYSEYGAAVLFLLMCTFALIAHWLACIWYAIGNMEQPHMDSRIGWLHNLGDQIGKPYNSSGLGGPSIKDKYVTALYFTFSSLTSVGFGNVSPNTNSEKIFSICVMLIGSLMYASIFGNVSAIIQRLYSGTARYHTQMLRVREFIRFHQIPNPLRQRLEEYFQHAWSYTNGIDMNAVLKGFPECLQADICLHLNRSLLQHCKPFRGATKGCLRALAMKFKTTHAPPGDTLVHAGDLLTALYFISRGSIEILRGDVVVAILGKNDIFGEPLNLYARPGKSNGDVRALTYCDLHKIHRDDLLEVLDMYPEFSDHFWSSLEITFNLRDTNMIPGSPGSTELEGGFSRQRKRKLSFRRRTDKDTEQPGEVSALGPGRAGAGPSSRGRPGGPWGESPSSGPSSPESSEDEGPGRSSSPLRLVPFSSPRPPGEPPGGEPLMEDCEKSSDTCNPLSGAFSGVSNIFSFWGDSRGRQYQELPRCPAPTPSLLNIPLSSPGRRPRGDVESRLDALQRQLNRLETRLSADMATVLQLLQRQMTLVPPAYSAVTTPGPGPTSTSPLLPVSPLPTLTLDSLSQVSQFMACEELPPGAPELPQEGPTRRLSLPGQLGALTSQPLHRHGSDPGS
# In short: (§4)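 Automated whole-cell patch clamp, holding potential −80 mV. Voltage protocol applied every 20 s. Baseline set with external solution containing 0.1% DMSO and stabilised 3 min. Compound applied until steady state, at least 3 min, then washout. Maximum tested concentration 40 μM, or 3 μM for cisapride as positive control.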
# [6] = Volume of distribution at the steady state in Sprague-Dawley rat at 4 mg/kg, iv measured upto 24 hrs by LC-MS/MS analysis; format: ADME, organism-based; settings: in vivo, read-out: Vdss
# In short: (§5)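 Male Sprague-Dawley rats, n = 3 per group, single intravenous dose. For 4 mg/kg: 180–280 g rats, vehicle 5% DMSO + 5% EtOH + 40% PEG300 + 50% saline, blood from the retrobulbar vein at 0.05–24 h. For 5 and 20 mg/kg: 180–300 g rats, vehicle 5% DMSO + 5% solutol + 90% saline, sampled at 0.083–24 h. Plasma quantified by LC/MS/MS. Parameters from mean plasma concentration by noncompartmental analysis; values are mean ± standard deviation.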
# Staphylococcus aureus = assay: Antibacterial activity against methicillin-sensitive Staphylococcus aureus strains 15 1 to 4 assessed as reduction in bacterial growth incubated for 18 to 20 hrs by CLSI based microdilution method; format: functional; settings: time 18-20 hrs; in short: as §3
# [7] = Metabolic stability in human liver microsome assessed as intrinsic clearance at 0.1 uM in presence of NADPH incubated upto 60 mins by LC-MS/MS analysis; format: ADME; settings: microsomes, 1 h; in short: as §1
# [8] = Elimination half life in Sprague-Dawley rat at 4 mg/kg, iv measured upto 24 hrs by LC-MS/MS analysis; format: ADME, organism-based; settings: in vivo, read-out: beta t1/2 (converted); in short: as §5
# [9] = AUC (0 to infinity) in Sprague-Dawley rat at 4 mg/kg, iv measured upto 24 hrs by LC-MS/MS analysis; format: ADME, organism-based; parameters: time < 24 hrs, dose 4 mg/kg, route iv; settings: in vivo; in short: as §5
# Escherichia coli [10] = assay: Antibacterial activity against Escherichia coli ATCC 35218 strains 15 1 to 3 assessed as reduction in bacterial growth incubated for 18 to 20 hrs by CLSI based microdilution method; format: functional; settings: time 18-20 hrs; in short: as §2
# Escherichia coli [11] = assay: Antibacterial activity against ESBL-producing multidrug resistant Escherichia coli assessed as reduction in bacterial growth incubated for 18 to 20 hrs by CLSI based microdilution method; format: functional; settings: time 18-20 hrs; in short: as §3
# [12] = Metabolic stability in rat liver microsome assessed as intrinsic clearance at 0.1 uM in presence of NADPH incubated upto 60 mins by LC-MS/MS analysis; format: ADME; settings: microsomes, 1 h; in short: as §1
# [13] = molecular target: hERG (KCNH2) potassium channel (Homo sapiens, UniProt Q12809); assay: Inhibition of hERG potassium channel assessed as maximum inhibition rate at 40 uM at -80 mV holding potential incubated for 120 seconds by whole cell-automated voltage clamp analysis assay relative to control; format: toxicity; settings: time 120 sec; in short: as §4
# Chain of hERG (KCNH2) potassium channel (Q12809 whole entry): as above
# Klebsiella pneumoniae [14] = assay: Antibacterial activity agains wild type Klebsiella pneumoniae ATCC BAA-1705 assessed as reduction in bacterial growth incubated for 18 to 20 hrs by CLSI based microdilution method; format: functional; settings: time 18-20 hrs; in short: as §2
# [15] = Metabolic stability in rat liver microsome assessed as metabolic bioavailability at 0.1 uM in presence of NADPH incubated upto 60 mins by LC-MS/MS analysis; format: ADME; settings: liver microsomes; in short: as §1
# [16] = Metabolic stability in human liver microsome assessed as metabolic bioavailability at 0.1 uM in presence of NADPH incubated upto 60 mins by LC-MS/MS analysis; format: ADME; settings: liver microsomes; in short: as §1
# Escherichia coli [17] = assay: Antibacterial activity against multidrug resistant wild type Escherichia coli ATCC BAA-2340 assessed as reduction in bacterial growth incubated for 18 to 20 hrs by CLSI based microdilution method; format: functional; settings: time 18-20 hrs; in short: as §3
# Acinetobacter baumannii [18] = assay: Antibacterial activity agains OXA23-producing multidrug resistant Acinetobacter baumannii assessed as reduction in bacterial growth incubated for 18 to 20 hrs by CLSI based microdilution method; format: functional; settings: time 18-20 hrs; in short: as §3
# [19] = Clearance in Sprague-Dawley rat at 4 mg/kg, iv measured upto 24 hrs by LC-MS/MS analysis; format: ADME, organism-based; settings: in vivo; in short: as §5
# [20] = test system: Staphylococcus epidermidis; assay: Antibacterial activity against methicillin-sensitive Staphylococcus epidermidis strains 15 1 to 4 assessed as reduction in bacterial growth incubated for 18 to 20 hrs by CLSI based microdilution method; format: functional; settings: time 18-20 hrs; in short: as §3
# Pseudomonas aeruginosa [21] = assay: Antibacterial activity against IMP4-producing multidrug resistant Pseudomonas aeruginosa assessed as reduction in bacterial growth incubated for 18 to 20 hrs by CLSI based microdilution method; format: functional; settings: time 18-20 hrs; in short: as §3
# Escherichia coli [22] = assay: Antibacterial activity against ESBL-producing Escherichia coli ATCC 35218 strains 15 1 to 3 assessed as reduction in bacterial growth incubated for 18 to 20 hrs by CLSI based microdilution method; format: functional; settings: time 18-20 hrs; in short: as §2
# [23] = Metabolic stability in rat liver microsome assessed as elimination half life at 0.1 uM in presence of NADPH incubated upto 60 mins by LC-MS/MS analysis; format: ADME; settings: liver microsomes, read-out: beta t1/2; in short: as §1
# Pseudomonas aeruginosa [24] = assay: Antibacterial activity against multidrug resistant Pseudomonas aeruginosa strains 15 1 to 3 assessed as reduction in bacterial growth incubated for 18 to 20 hrs by CLSI based microdilution method; format: functional; settings: time 18-20 hrs; in short: as §3
# Klebsiella pneumoniae [25] = assay: Antibacterial activity against KPC2-producing multidrug resistant Klebsiella pneumoniae assessed as reduction in bacterial growth incubated for 18 to 20 hrs by CLSI based microdilution method; format: functional; settings: time 18-20 hrs; in short: as §3
# Acinetobacter baumannii [26] = assay: Antibacterial activity against wild type Acinetobacter baumannii NCTC 13304 assessed as reduction in bacterial growth incubated for 18 to 20 hrs by CLSI based microdilution method; format: functional; settings: time 18-20 hrs; in short: as §3
# [27] = MRT in Sprague-Dawley rat at 4 mg/kg, iv measured upto 24 hrs by LC-MS/MS analysis; format: ADME, organism-based; settings: in vivo; in short: as §5
Compound,half-life at 0.1 µM [1],MIC (Pseudomonas aeruginosa [2]),MIC (Klebsiella pneumoniae [3]),MIC (Escherichia coli [4]),IC50 [5],Vd [6],MIC (Staphylococcus aureus),CLH [7],half-life [8],AUC(0-inf) [9],MIC (Escherichia coli [10]),MIC (Escherichia coli [11]),CLH [12],"inhibition at 2 min, 40 µM [13]",MIC (Klebsiella pneumoniae [14]),"Fh at 1 h, 0.1 µM [15]","Fh at 1 h, 0.1 µM [16]",MIC (Escherichia coli [17]),MIC (Acinetobacter baumannii [18]),clearance [19],further results
CCCC(CN)=C1CN(c2nc(Oc3cnc(C)nc3)nc3[nH]c4c(NC)cc(F)cc4c23)C1,0.792 h,4 µg/mL,4 µg/mL,0.5 µg/mL,51.5 µM,22.5 L/kg,< 0.008 µg/mL,44.3 mL/min/g,4.7 h,778 ng·h/mL,0.06 µg/mL,1 µg/mL,84.4 mL/min/g,50.6%,8 µg/mL,34.5%,30.7%,1 µg/mL,0.5 µg/mL,86.8 mL/min/kg,MIC [20]: < 0.008 µg/mL; MIC (Pseudomonas aeruginosa [21]): 4 µg/mL; MIC (Escherichia coli [22]): 0.125 µg/mL; half-life at 0.1 µM [23]: 0.415 h; MIC (Pseudomonas aeruginosa [24]): 2 µg/mL; MIC (Klebsiella pneumoniae [25]): 4 µg/mL; MIC (Acinetobacter baumannii [26]): 1 µg/mL; MRT [27]: 4.4 h
CCC(CN)=C1CN(c2nc(Oc3cnc(C(C)O)nc3)nc3[nH]c4c(NC)cc(F)cc4c23)C1 (stereo unspecified),0.912 h,4 µg/mL,2 µg/mL,0.5 µg/mL,> 40 µM,9.3 L/kg,< 0.008 µg/mL,38.4 mL/min/g,2.7 h,983 ng·h/mL,0.25 µg/mL,0.5 µg/mL,138.4 mL/min/g,36%,8 µg/mL,24.3%,33.8%,1 µg/mL,0.5 µg/mL,71.5 mL/min/kg,MIC [20]: < 0.008 µg/mL; MIC (Pseudomonas aeruginosa [21]): > 8 µg/mL; MIC (Escherichia coli [22]): 0.5 µg/mL; half-life at 0.1 µM [23]: 0.253 h; MIC (Pseudomonas aeruginosa [24]): 16 µg/mL; MIC (Klebsiella pneumoniae [25]): 4 µg/mL; MIC (Acinetobacter baumannii [26]): 0.5 µg/mL; MRT [27]: 2.1 h
